Source: ChEMBL document CHEMBL3244396, “Synthesis and antileukemic activity of 5-substituted 2,3-dihydro-6,7-bis(hydroxymethyl)-1H-pyrrolizine diesters” (J Med Chem, 1977)
Converted amounts (≈) assume the structure as drawn.

How the values were obtained:
Mus musculus [1] = test: Toxicity in female BDF1 mouse allografted with mouse L1210 cells assessed as animal survival at 100 mg/kg, ip administered daily for 9 days as Klucel suspension starting 24 hrs after tumor inoculation measured on fifth day; assay type: organism-based; set-up: dose 100 mg/kg, route intraperitoneal; conditions: in vivo
In short: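 Female BDF1 mice bearing ip ascitic L1210 inoculum got nine daily ip doses in a Klucel suspension, starting 24 h after tumor inoculation. Toxicity was scored as toxicity-day survivors out of the group, recorded on the fifth day. Animal weight difference (T − C) was also tabulated.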

L1210 [2] = test: Antileukemic activity against mouse L1210 cells allografted in female BDF1 mouse assessed as change in body weight at 100 mg/kg, ip administered daily for 9 days as Klucel suspension starting 24 hrs after tumor inoculation; assay type: functional; conditions: route intraperitoneal
In short: (§1)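 Ascitic fluid carrying L1210 cells was inoculated ip. Compound was given ip as a Klucel (hydroxypropylcellulose) suspension in nine daily doses, starting 24 h after inoculation. Body-weight difference (treated minus control) was recorded on day 5. Survival was scored as %T/C of mean survival time.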

Mus musculus [3] = test: Toxicity in female CDF1 mouse allografted with mouse P388 cells assessed as animal survival at 50 mg/kg, ip administered daily for 9 days as Klucel suspension starting 24 hrs after tumor inoculation; assay type: organism-based; set-up: dose 50 mg/kg, route intraperitoneal; conditions: in vivo
In short: (§2)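 P-388 leukemia ascitic fluid inoculated ip. Compound given ip as a suspension in Klucel (hydroxypropylcellulose), once daily for nine doses beginning 24 h post-inoculation. Acute toxicity assessed as toxicity-day survivors per group. Survival was followed up to 30 days, with 30-day survival counted as "cure". Follows NCI screening protocols.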

P388 [4] = test: Antitumor activity against mouse P388 cells allografted in female BDF1 mouse assessed as change in body weight at 25 mg/kg, ip administered daily for 9 days as Klucel suspension starting 24 hrs after tumor inoculation; assay type: functional; conditions: route intraperitoneal
In short: (§3)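 Ascitic fluid carrying P388 cells was inoculated ip. Compound was given ip in nine daily doses, starting 24 h after inoculation, in Klucel (hydroxypropylcellulose) suspension or in saline with Tween-80. Body-weight difference (treated minus control) was recorded on day 5. Survival was scored as %T/C of median survival time, and 30-day survival counted as cure.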

P388 [5] = test: Antitumor activity against mouse P388 cells allografted in female CDF1 mouse assessed as disease cures by measuring 30-days host survival at 200 mg/kg, ip administered daily for 9 days as Klucel suspension starting 24 hrs after tumor inoculation relative to control; assay type: functional; conditions: route intraperitoneal
In short: (§4)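 P388 leukemia given as an ascitic fluid cell inoculum, ip, to mice of the strain and sex in each line. Nine daily ip doses were given in a Klucel (hydroxypropylcellulose) suspension, starting 24 h after inoculation. Read-out is median survival time as %T/C, with >125 taken as significant; a "cure" means 30-day survival.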

Mus musculus [6] = test: Toxicity in female CDF1 mouse allografted with mouse P388 cells assessed as animal survival at 200 mg/kg, ip administered daily for 9 days as Klucel suspension starting 24 hrs after tumor inoculation; assay type: organism-based; set-up: dose 200 mg/kg, route intraperitoneal; conditions: in vivo; in short: as §2
L1210 [7] = test: Antileukemic activity against mouse L1210 cells allografted in female BDF1 mouse assessed as change in body weight at 200 mg/kg, ip administered daily for 9 days as Klucel suspension starting 24 hrs after tumor inoculation; assay type: functional; conditions: route intraperitoneal; in short: as §1
Mus musculus [8] = test: Toxicity in female BDF1 mouse allografted with mouse L1210 cells assessed as animal survival at 200 mg/kg, ip administered daily for 9 days as Klucel suspension starting 24 hrs after tumor inoculation measured on fifth day; assay type: organism-based; set-up: dose 200 mg/kg, route intraperitoneal; conditions: in vivo
In short: (§5)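 L1210 leukemia passaged as ascitic fluid and inoculated ip. Test agent given ip as a Klucel (hydroxypropylcellulose) suspension, nine daily doses starting 24 h after tumor inoculation. Acute toxicity read as toxicity-day survivors per group (out of 6), recorded on day 5. Animal weight difference T − C was also recorded. Follows NCI screening protocols.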

L1210 [9] = test: Antileukemic activity against mouse L1210 cells allografted in female BDF1 mouse assessed as host mean survival time at 100 mg/kg, ip administered daily for 9 days as Klucel suspension starting 24 hrs after tumor inoculation relative to control; assay type: functional; conditions: route intraperitoneal
In short: (§6)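 L1210 leukemia given as an ascitic fluid cell inoculum, ip, to mice of the strain and sex in each line. Test material was given ip for nine daily doses starting 24 h after inoculation, in a Klucel (hydroxypropylcellulose) suspension. Read-out is mean survival time as %T/C versus controls, with >125 taken as significant.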

Mus musculus [10] = test: Toxicity in female BDF1 mouse allografted with mouse L1210 cells assessed as animal survival at 50 mg/kg, ip administered daily for 9 days as Klucel suspension starting 24 hrs after tumor inoculation measured on fifth day; assay type: organism-based; set-up: dose 50 mg/kg, route intraperitoneal; conditions: in vivo; in short: as §5
P388 [11] = test: Antitumor activity against mouse P388 cells allografted in female CDF1 mouse assessed as disease cures by measuring 30-days host survival at 50 mg/kg, ip administered daily for 9 days as Klucel suspension starting 24 hrs after tumor inoculation relative to control; assay type: functional; conditions: route intraperitoneal; in short: as §4
P388 [12] = test: Antitumor activity against mouse P388 cells allografted in female BDF1 mouse assessed as disease cures by measuring 30-days host survival at 25 mg/kg, ip administered daily for 9 days as Klucel suspension starting 24 hrs after tumor inoculation relative to control; assay type: functional; conditions: route intraperitoneal; in short: as §4
[13] = Cytotoxicity against human 9KB cells treated as ethanol solution; assay type: functional; conditions: read-out: ED50 (the source's name)
In short: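 Compound applied as an ethanol solution; activity read out as ED50 under the general screening protocol.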

L1210 [14] = test: Antileukemic activity against mouse L1210 cells allografted in female BDF1 mouse assessed as host mean survival time at 200 mg/kg, ip administered daily for 9 days as Klucel suspension starting 24 hrs after tumor inoculation relative to control; assay type: functional; conditions: route intraperitoneal; in short: as §6
L1210 [15] = test: Antileukemic activity against mouse L1210 cells allografted in female BDF1 mouse assessed as change in body weight at 50 mg/kg, ip administered daily for 9 days as Klucel suspension starting 24 hrs after tumor inoculation; assay type: functional; conditions: route intraperitoneal; in short: as §1
Mus musculus [16] = test: Toxicity in female CDF1 mouse allografted with mouse P388 cells assessed as animal survival at 100 mg/kg, ip administered daily for 9 days as Klucel suspension starting 24 hrs after tumor inoculation; assay type: organism-based; set-up: dose 100 mg/kg, route intraperitoneal; conditions: in vivo; in short: as §2
Mus musculus [17] = test: Toxicity in female BDF1 mouse allografted with mouse P388 cells assessed as animal survival at 25 mg/kg, ip administered daily for 9 days as Klucel suspension starting 24 hrs after tumor inoculation; assay type: organism-based; set-up: dose 25 mg/kg, route intraperitoneal; conditions: in vivo; in short: as §2
Mus musculus [18] = test: Toxicity in female BDF1 mouse allografted with mouse P388 cells assessed as animal survival at 12.5 mg/kg, ip administered daily for 9 days as Klucel suspension starting 24 hrs after tumor inoculation; assay type: organism-based; set-up: dose 12.5 mg/kg, route intraperitoneal; conditions: in vivo; in short: as §2
L1210 [19] = test: Antileukemic activity against mouse L1210 cells allografted in female BDF1 mouse assessed as host mean survival time at 50 mg/kg, ip administered daily for 9 days as Klucel suspension starting 24 hrs after tumor inoculation relative to control; assay type: functional; conditions: route intraperitoneal; in short: as §6
P388 [20] = test: Antitumor activity against mouse P388 cells allografted in female CDF1 mouse assessed as change in body weight at 50 mg/kg, ip administered daily for 9 days as Klucel suspension starting 24 hrs after tumor inoculation; assay type: functional; conditions: route intraperitoneal; in short: as §3
P388 [21] = test: Antitumor activity against mouse P388 cells allografted in female CDF1 mouse assessed as disease cures by measuring 30-days host survival at 100 mg/kg, ip administered daily for 9 days as Klucel suspension starting 24 hrs after tumor inoculation relative to control; assay type: functional; conditions: route intraperitoneal; in short: as §4
P388 [22] = test: Antitumor activity against mouse P388 cells allografted in female BDF1 mouse assessed as disease cures by measuring 30-days host survival at 12.5 mg/kg, ip administered daily for 9 days as Klucel suspension starting 24 hrs after tumor inoculation relative to control; assay type: functional; conditions: route intraperitoneal; in short: as §4
P388 [23] = test: Antitumor activity against mouse P388 cells allografted in female CDF1 mouse assessed as change in body weight at 100 mg/kg, ip administered daily for 9 days as Klucel suspension starting 24 hrs after tumor inoculation; assay type: functional; conditions: route intraperitoneal; in short: as §3
P388 [24] = test: Antitumor activity against mouse P388 cells allografted in female CDF1 mouse assessed as change in body weight at 200 mg/kg, ip administered daily for 9 days as Klucel suspension starting 24 hrs after tumor inoculation; assay type: functional; conditions: route intraperitoneal; in short: as §3
P388 [25] = test: Antitumor activity against mouse P388 cells allografted in female BDF1 mouse assessed as change in body weight at 12.5 mg/kg, ip administered daily for 9 days as Klucel suspension starting 24 hrs after tumor inoculation; assay type: functional; conditions: route intraperitoneal; in short: as §3

Compound | Activity (Mus musculus [1]) | Activity (L1210 [2]) [g] | Activity (Mus musculus [3]) | T/C (P388 [5]) [%] | Activity (L1210 [7]) [g] | Activity (Mus musculus [8]) | T/C (L1210 [9]) [%] | Activity (Mus musculus [10]) | T/C (P388 [11]) [%] | EC50 [13] [µg/mL] | Activity (L1210 [15]) [g] | T/C (L1210 [19]) [%] | Activity (P388 [20]) [g] | T/C (P388 [21]) [%] | Activity (P388 [23]) [g] | Activity (P388 [24]) [g] | also measured
CC(=O)OCc1c(COC(C)=O)c(-c2ccc(Cl)c(Cl)c2)n2c1CCC2 | Non-toxic | -2.2 | Non-toxic | 127 | -3.3 | Non-toxic | 104 | Non-toxic | 141 | > 100 | -1.1 | 100 | -0.7 | 122 | -1 | -3 | Activity (P388 [4]): 1.2 g; Activity (Mus musculus [6]): Non-toxic; T/C (P388 [12]): 125%; T/C (L1210 [14]): 100%; Activity (Mus musculus [16]): Non-toxic; Activity (Mus musculus [17]): Non-toxic; Activity (Mus musculus [18]): Non-toxic; T/C (P388 [22]): 114%; Activity (P388 [25]): 1.2 g
OCc1c(CO)c(C(F)(F)F)n2c1CCC2 | Non-toxic | -1.1 | Non-toxic | 108 | -2.8 | Toxic | 104 | Non-toxic | 104 | 25 (≈ 106 µM) | -0.3 | 107 | 2.1 | 104 | 0.6 | 1.1 | –
